Columns and labels:
[1] = biological target: T1, Squalene synthase (Homo sapiens, UniProt P37268); experiment: Inhibition of recombinant squalene synthase assessed as conversion of trans,trans-[1-3H]farnesyl pyrophosphate to [3H]squalene after 10 mins by liquid scintillation counting
T1 sequence (P37268 whole entry): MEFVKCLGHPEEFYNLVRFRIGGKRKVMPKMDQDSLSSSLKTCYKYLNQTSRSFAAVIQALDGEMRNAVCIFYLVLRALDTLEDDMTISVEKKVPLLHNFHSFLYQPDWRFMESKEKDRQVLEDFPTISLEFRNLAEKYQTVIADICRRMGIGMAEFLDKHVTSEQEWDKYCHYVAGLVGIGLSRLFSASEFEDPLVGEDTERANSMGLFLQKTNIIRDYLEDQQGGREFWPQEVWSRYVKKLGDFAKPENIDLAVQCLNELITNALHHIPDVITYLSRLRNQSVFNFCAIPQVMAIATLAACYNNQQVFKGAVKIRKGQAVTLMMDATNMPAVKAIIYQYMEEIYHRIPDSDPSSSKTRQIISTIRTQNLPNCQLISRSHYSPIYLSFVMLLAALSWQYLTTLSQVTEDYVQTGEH
Summary of the method: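 Recombinant SQS in 1 mM NADPH, 5 mM DTT, 10% PBS, 10 mM sodium fluoride and 0.5 mM MgCl₂, pH 7.5. Compounds were added from DMSO at defined concentrations. The reaction was started with farnesyl pyrophosphate plus 0.2 nM trans,trans-[1-³H]-farnesyl pyrophosphate, run 10 min at 37 °C, then extracted with chloroform/methanol. IC50 values are means of three experiments.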

[2] = Stability in human liver microsomes assessed as compound remaining after 60 mins; type: ADME, Microsome; conditions: read-out: Stability
[3] = test system: Mus musculus; experiment: In vivo inhibition of squalene synthase in NMRI mouse assessed as inhibition of hepatic [14C]cholesterol biosynthesis at 3 mg/kg, po measured after 1 hr by liquid scintillation counting
[4] = test system: Mus musculus; experiment: In vivo inhibition of squalene synthase in NMRI mouse assessed as inhibition of hepatic [14C]cholesterol biosynthesis at 1 mg/kg, po measured after 1 hr by liquid scintillation counting

| SMILES | IC50 [1] [nM] | remaining at 1 h [2] [%] | inhibition in vivo at 3 mg/kg [3] [%] | inhibition in vivo at 1 mg/kg [4] [%] |
| --- | --- | --- | --- | --- |
| COc1cccc([C@H]2O[C@H](CC(=O)N3CC[C@@H](O)C3)c3noc(C(C)C)c3-c3ccc(Cl)cc32)c1OC | 162 | – | – | – |
| COc1cccc([C@H]2O[C@H](CC(=O)N3CCC(CC(=O)O)CC3)C(=O)N(CC(C)(C)COC(C)=O)c3ccc(Cl)cc32)c1OC [LAPAQUISTAT ACETATE] | 213 | 7 | 73 | 59 |
| COc1cccc([C@H]2O[C@H](CC(=O)N3CCC(CC(=O)O)CC3)C(=O)N(CC(C)(C)CO)c3ccc(Cl)cc32)c1OC | 260 | 37 | – | – |
| COc1cccc([C@H]2O[C@H](CC(=O)O)C(=O)N(CC(C)(C)CO)c3ccc(Cl)cc32)c1OC | 223 | – | – | – |
| COc1cccc(C2OC(CC(=O)O)c3noc(C(C)C)c3-c3ccc(Cl)cc32)c1OC (single isomer, unassigned; enantiomer 3) | 169 | 64 | 31 | – |
| COc1cccc([C@@H]2O[C@@H](CC(=O)O)c3noc(C(C)C)c3-c3ccc(Cl)cc32)c1OC | 1420 | – | – | – |
| COc1cccc(C2OC(CC(=O)O)c3noc(C(C)C)c3-c3ccc(Cl)cc32)c1OC (single isomer, unassigned; enantiomer 2) | 5500 | – | – | – |

These reach a lower IC50 [1]. Values come first.

| IC50 [1] [nM] | remaining at 1 h [2] [%] | SMILES | inhibition in vivo at 3 mg/kg [3] [%] | inhibition in vivo at 1 mg/kg [4] [%] |
| --- | --- | --- | --- | --- |
| 131 | 91 | COc1cccc([C@H]2O[C@H](CC(=O)N3CCC(CC(=O)O)CC3)c3noc(C(C)C)c3-c3ccc(Cl)cc32)c1OC | 80 | – |
| 112 | – | COc1cccc([C@H]2O[C@H](CC(=O)N3CCC(C(=O)O)CC3)c3noc(C(C)C)c3-c3ccc(Cl)cc32)c1OC | – | – |
| 56 | 100 | COc1cccc([C@H]2O[C@H](CC(=O)O)c3noc(C(C)C)c3-c3ccc(Cl)cc32)c1OC | 58 | – |

Reference: ChEMBL document CHEMBL1777787, “Identification of 4H,6H-[2]benzoxepino[4,5-c][1,2]oxazoles as novel squalene synthase inhibitors” (Bioorg Med Chem Lett, 2011)
